Results published in ChEMBL document CHEMBL1649446, “Comparative antipneumococcal activities of sulopenem and other drugs” (2009).
Converted amounts (≈) assume the structure as drawn.

Assays:
Assay type in all cases: functional
[1] = tested on: Streptococcus pneumoniae; test: Antimicrobial activity against Streptococcus pneumoniae isolate 1397 by agar dilution method
Outline: (§1)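 Agar dilution MIC on Mueller-Hinton agar with 5% sheep blood, inocula 10^4 CFU/spot; amoxicillin-clavulanate combined 1:2; S. pneumoniae ATCC 49619 quality control each run.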

[2] = tested on: Streptococcus pneumoniae; test: Antimicrobial activity against Streptococcus pneumoniae isolate 3481 by agar dilution method; outline: as §1
[3] = tested on: Streptococcus pneumoniae; test: Antimicrobial activity against Streptococcus pneumoniae isolate 1394 by agar dilution method
[4] = tested on: Streptococcus pneumoniae; test: Antimicrobial activity against Streptococcus pneumoniae isolate 33 by agar dilution method; outline: as §1
[5] = tested on: Streptococcus pneumoniae; test: Antimicrobial activity against Streptococcus pneumoniae isolate 1564 by agar dilution method
[6] = tested on: Streptococcus pneumoniae; test: Antimicrobial activity against Streptococcus pneumoniae isolate 4747 by agar dilution method; outline: as §1
[7] = tested on: Streptococcus pneumoniae; test: Antimicrobial activity against compound-resistant Streptococcus pneumoniae by agar dilution method
Outline: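 Agar dilution on Mueller-Hinton agar with 5% sheep blood, inocula 10^4 CFU/spot. Panel of 45 drug-resistant serotype 19A pneumococci, plus 297 clinical strains grouped as penicillin-susceptible, -intermediate or -resistant (some macrolide- or levofloxacin-resistant, with defined mechanisms). Amoxicillin combined with clavulanate 1:2. S. pneumoniae ATCC 49619 quality control included in each run. MIC range, MIC50 and MIC90 reported.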

[8] = tested on: Streptococcus pneumoniae; test: Antimicrobial activity against Streptococcus pneumoniae isolate 3455 by agar dilution method
[9] = tested on: Streptococcus pneumoniae; test: Antimicrobial activity against Streptococcus pneumoniae isolate 2617 by agar dilution method; outline: as §1
[10] = tested on: Streptococcus pneumoniae; test: Antimicrobial activity against Streptococcus pneumoniae isolate 1147 by agar dilution method; outline: as §1
[11] = tested on: Streptococcus pneumoniae; test: Antimicrobial activity against Streptococcus pneumoniae isolate 1146 by agar dilution method; outline: as §1
[12] = tested on: Streptococcus pneumoniae; test: Antimicrobial activity against Streptococcus pneumoniae isolate 1384 by agar dilution method; outline: as §1
[13] = tested on: Streptococcus pneumoniae; test: Antimicrobial activity against Streptococcus pneumoniae isolate 3458 by agar dilution method
[14] = tested on: Streptococcus pneumoniae; test: Antimicrobial activity against Streptococcus pneumoniae isolate 4755 by agar dilution method; outline: as §1
[15] = tested on: Streptococcus pneumoniae; test: Antimicrobial activity against Streptococcus pneumoniae isolate 3282 by agar dilution method
[16] = tested on: Streptococcus pneumoniae; test: Antimicrobial activity against Streptococcus pneumoniae isolate 1055 by agar dilution method
[17] = tested on: Streptococcus pneumoniae; test: Antimicrobial activity against Streptococcus pneumoniae isolate 2880 by agar dilution method; outline: as §1
[18] = tested on: Streptococcus pneumoniae; test: Antimicrobial activity against Streptococcus pneumoniae isolate 3791 by agar dilution method; outline: as §1
[19] = tested on: Streptococcus pneumoniae; test: Antimicrobial activity against Streptococcus pneumoniae isolate 3681 by agar dilution method; outline: as §1
[20] = tested on: Streptococcus pneumoniae; test: Antimicrobial activity against Streptococcus pneumoniae isolate 3412 by agar dilution method; outline: as §1
[21] = tested on: Streptococcus pneumoniae; test: Antimicrobial activity against Streptococcus pneumoniae isolate 24 by agar dilution method
[22] = tested on: Streptococcus pneumoniae; test: Antimicrobial activity against Streptococcus pneumoniae isolate 3587 by agar dilution method
[23] = tested on: Streptococcus pneumoniae; test: Antimicrobial activity against Streptococcus pneumoniae isolate 3346 by agar dilution method
[24] = tested on: Streptococcus pneumoniae; test: Antimicrobial activity against compound-susceptible Streptococcus pneumoniae by agar dilution method; outline: as §1
[25] = tested on: Streptococcus pneumoniae; test: Antimicrobial activity against Streptococcus pneumoniae isolate 1424 by agar dilution method; outline: as §1
[26] = tested on: Streptococcus pneumoniae; test: Antimicrobial activity against Streptococcus pneumoniae isolate 37 by agar dilution method; outline: as §1
[27] = tested on: Streptococcus pneumoniae; test: Antimicrobial activity against Streptococcus pneumoniae isolate 3275 by agar dilution method; outline: as §1
[28] = tested on: Streptococcus pneumoniae; test: Antimicrobial activity against Streptococcus pneumoniae isolate 2874 by agar dilution method; outline: as §1
[29] = tested on: Streptococcus pneumoniae; test: Antimicrobial activity against Streptococcus pneumoniae isolate 2688 by agar dilution method; outline: as §1
[30] = tested on: Streptococcus pneumoniae; test: Antimicrobial activity against Streptococcus pneumoniae isolate 3374 by agar dilution method; outline: as §1
[31] = tested on: Streptococcus pneumoniae; test: Antimicrobial activity against Streptococcus pneumoniae isolate 3260 by agar dilution method
[32] = tested on: Streptococcus pneumoniae; test: Antimicrobial activity against compound-intermediate Streptococcus pneumoniae by agar dilution method; outline: as §1
[33] = tested on: Streptococcus pneumoniae; test: Antimicrobial activity against Streptococcus pneumoniae isolate 2686 by agar dilution method; outline: as §1
[34] = tested on: Streptococcus pneumoniae; test: Antimicrobial activity against penicillin-susceptible Streptococcus pneumoniae by agar dilution method
[35] = tested on: Streptococcus pneumoniae; test: Antimicrobial activity against Streptococcus pneumoniae 4 by time-kill analysis
Outline: (§2)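 Time-kill in cation-adjusted Mueller-Hinton broth with 5% lysed horse blood; inocula 5 × 105 to 5 × 10^6 CFU/ml; drugs at MIC, 2× and 4× MIC; 35°C shaking water bath; viable counts at 0, 3, 6, 12, 24 h. Bactericidal = ≥3 log10 CFU/ml (99.9%) drop from original inoculum; 90%/99%/99.9% killing scored per strain.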

[36] = tested on: Streptococcus pneumoniae; test: Antimicrobial activity against penicillin-intermediate Streptococcus pneumoniae by agar dilution method
[37] = tested on: Streptococcus pneumoniae; test: Antimicrobial activity against penicillin-resistant Streptococcus pneumoniae by agar dilution method; outline: as §1
[38] = tested on: Streptococcus pneumoniae; test: Antimicrobial activity against Streptococcus pneumoniae isolate 3263 by agar dilution method
[39] = tested on: Streptococcus pneumoniae; test: Antimicrobial activity against Streptococcus pneumoniae 1 by time-kill analysis
Outline: (§3)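 Time-kill in cation-adjusted Mueller-Hinton broth with 5% lysed horse blood; inocula 5 × 105 to 5 × 10^6 CFU/ml; drugs at MIC, 2× and 4× MIC; 35°C shaking water bath; viable counts at 0, 3, 6, 12 and 24 h. Bactericidal if ≥3 log10 CFU/ml (99.9%) reduction from original inoculum; 90% and 99% killing also scored.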

[40] = tested on: Streptococcus pneumoniae; test: Antimicrobial activity against Streptococcus pneumoniae 2 by time-kill analysis; outline: as §2
[41] = tested on: Streptococcus pneumoniae; test: Antimicrobial activity against Streptococcus pneumoniae 5 by time-kill analysis; outline: as §3
[42] = tested on: Streptococcus pneumoniae; test: Antimicrobial activity against Streptococcus pneumoniae 3 by time-kill analysis; outline: as §2
[43] = tested on: Streptococcus pneumoniae; test: Antimicrobial activity against Streptococcus pneumoniae 7 by time-kill analysis; outline: as §2
[44] = tested on: Streptococcus pneumoniae; test: Antimicrobial activity against Streptococcus pneumoniae 8 by time-kill analysis; outline: as §2
[45] = tested on: Streptococcus pneumoniae; test: Antimicrobial activity against Streptococcus pneumoniae 19A by agar dilution method; outline: as §1
[46] = tested on: Streptococcus pneumoniae; test: Antimicrobial activity against Streptococcus pneumoniae 12 by time-kill analysis; outline: as §2
[47] = tested on: Streptococcus pneumoniae; test: Antimicrobial activity against Streptococcus pneumoniae 6 by time-kill analysis; outline: as §2
[48] = tested on: Streptococcus pneumoniae; test: Antimicrobial activity against Streptococcus pneumoniae 11 by time-kill analysis; outline: as §2
[49] = tested on: Streptococcus pneumoniae; test: Antimicrobial activity against Streptococcus pneumoniae 9 by time-kill analysis; outline: as §3
[50] = tested on: Streptococcus pneumoniae; test: Antimicrobial activity against Streptococcus pneumoniae 10 by time-kill analysis; outline: as §2

Compound: CC1(C)S[C@@H]2[C@H](NC(=O)Cc3ccccc3)C(=O)N2[C@H]1C(=O)O [PENICILLIN G]
- MIC [1]: 2 µg/mL (≈ 5.98 µM)
- MIC [2]: 8 µg/mL (≈ 23.9 µM)
- MIC [3]: 4 µg/mL (≈ 12 µM)
- MIC [4]: 4 µg/mL (≈ 12 µM)
- MIC [5]: 16 µg/mL (≈ 47.8 µM)
- MIC [6]: 4 µg/mL (≈ 12 µM)
- MIC [7]: 2 µg/mL (≈ 5.98 µM)
- MIC50 [7]: 2 µg/mL (≈ 5.98 µM)
- MIC90 [7]: 4 µg/mL (≈ 12 µM)
- MIC [8]: 4 µg/mL (≈ 12 µM)
- MIC [9]: 1 µg/mL (≈ 2.99 µM)
- MIC [10]: 4 µg/mL (≈ 12 µM)
- MIC [11]: 4 µg/mL (≈ 12 µM)
- MIC [12]: 4 µg/mL (≈ 12 µM)
- MIC [13]: 4 µg/mL (≈ 12 µM)
- MIC [14]: 8 µg/mL (≈ 23.9 µM)
- MIC [15]: 4 µg/mL (≈ 12 µM)
- MIC [16]: 2 µg/mL (≈ 5.98 µM)
- MIC [17]: 4 µg/mL (≈ 12 µM)
- MIC [18]: 2 µg/mL (≈ 5.98 µM)
- MIC [19]: 1 µg/mL (≈ 2.99 µM)
- MIC [20]: 2 µg/mL (≈ 5.98 µM)
- MIC [21]: 4 µg/mL (≈ 12 µM)
- MIC [22]: 2 µg/mL (≈ 5.98 µM)
- MIC [23]: 4 µg/mL (≈ 12 µM)
- MIC50 [24]: 0.03 µg/mL (≈ 0.0897 µM)
- MIC90 [24]: 0.06 µg/mL (≈ 0.179 µM)
- MIC [25]: 2 µg/mL (≈ 5.98 µM)
- MIC [26]: 4 µg/mL (≈ 12 µM)
- MIC [27]: 1 µg/mL (≈ 2.99 µM)
- MIC [28]: 8 µg/mL (≈ 23.9 µM)
- MIC [29]: 8 µg/mL (≈ 23.9 µM)
- MIC [30]: 2 µg/mL (≈ 5.98 µM)
- MIC [31]: 4 µg/mL (≈ 12 µM)
- MIC50 [32]: 0.25 µg/mL (≈ 0.748 µM)
- MIC90 [32]: 1 µg/mL (≈ 2.99 µM)
- MIC [33]: 4 µg/mL (≈ 12 µM)

Compound: C[C@@H](O)[C@H]1C(=O)N2C(C(=O)O)=C(S[C@H]3CC[S@@+]([O-])C3)S[C@H]12 [SULOPENEM]
- MIC [1]: 0.5 µg/mL (≈ 1.43 µM)
- MIC [2]: 0.25 µg/mL (≈ 0.715 µM)
- MIC50 [34]: 0.008 µg/mL (≈ 0.0229 µM)
- MIC90 [34]: 0.016 µg/mL (≈ 0.0458 µM)
- MIC [35]: 0.5 µg/mL (≈ 1.43 µM)
- MIC [3]: 0.5 µg/mL (≈ 1.43 µM)
- MIC [4]: 1 µg/mL (≈ 2.86 µM)
- MIC [5]: 0.5 µg/mL (≈ 1.43 µM)
- MIC50 [36]: 0.06 µg/mL (≈ 0.172 µM)
- MIC90 [36]: 0.25 µg/mL (≈ 0.715 µM)
- MIC [6]: 0.25 µg/mL (≈ 0.715 µM)
- MIC [8]: 1 µg/mL (≈ 2.86 µM)
- MIC50 [37]: 0.25 µg/mL (≈ 0.715 µM)
- MIC90 [37]: 0.5 µg/mL (≈ 1.43 µM)
- MIC [9]: 0.25 µg/mL (≈ 0.715 µM)
- MIC [38]: 0.25 µg/mL (≈ 0.715 µM)
- MIC [10]: 1 µg/mL (≈ 2.86 µM)
- MIC [11]: 1 µg/mL (≈ 2.86 µM)
- MIC [12]: 0.25 µg/mL (≈ 0.715 µM)
- MIC [13]: 1 µg/mL (≈ 2.86 µM)
- MIC [39]: 0.008 µg/mL (≈ 0.0229 µM)
- MIC [14]: 0.5 µg/mL (≈ 1.43 µM)
- MIC [15]: 0.5 µg/mL (≈ 1.43 µM)
- MIC [40]: 0.008 µg/mL (≈ 0.0229 µM)
- MIC [16]: 0.25 µg/mL (≈ 0.715 µM)
- MIC [17]: 0.5 µg/mL (≈ 1.43 µM)
- MIC [41]: 1 µg/mL (≈ 2.86 µM)
- MIC [18]: 0.25 µg/mL (≈ 0.715 µM)
- MIC [42]: 0.12 µg/mL (≈ 0.343 µM)
- MIC [19]: 0.25 µg/mL (≈ 0.715 µM)
- MIC [20]: 0.125 µg/mL (≈ 0.358 µM)
- MIC [21]: 0.5 µg/mL (≈ 1.43 µM)
- MIC [43]: 1 µg/mL (≈ 2.86 µM)
- MIC [22]: 0.25 µg/mL (≈ 0.715 µM)
- MIC [23]: 0.5 µg/mL (≈ 1.43 µM)
- MIC [44]: 1 µg/mL (≈ 2.86 µM)
- MIC50 [45]: 1 µg/mL (≈ 2.86 µM)
- MIC90 [45]: 2 µg/mL (≈ 5.72 µM)
- MIC [46]: 0.5 µg/mL (≈ 1.43 µM)
- MIC [47]: 0.12 µg/mL (≈ 0.343 µM)
- MIC [25]: 0.5 µg/mL (≈ 1.43 µM)
- MIC [26]: 1 µg/mL (≈ 2.86 µM)
- MIC [48]: 1 µg/mL (≈ 2.86 µM)
- MIC [27]: 0.125 µg/mL (≈ 0.358 µM)
- MIC [49]: 0.12 µg/mL (≈ 0.343 µM)
- MIC [28]: 1 µg/mL (≈ 2.86 µM)
- MIC [29]: 1 µg/mL (≈ 2.86 µM)
- MIC [50]: 0.06 µg/mL (≈ 0.172 µM)
- MIC [30]: 0.25 µg/mL (≈ 0.715 µM)
- MIC [31]: 0.5 µg/mL (≈ 1.43 µM)
- MIC [33]: 1 µg/mL (≈ 2.86 µM)
